Reference: ChEMBL document CHEMBL4673250, “Analogs of nitrofuran antibiotics are potent GroEL/ES inhibitor pro-drugs” (Bioorg Med Chem, 2020)
Activity calls are given as the source filed them. No cut-off for these calls is given here.

Key:
[1] = test system: Enterococcus faecium; assay: Antibacterial activity against Enterococcus faecium ATCC 19434 assessed as reduction in bacterial growth by serial dilution method; format: functional, organism-based
[2] = test system: Staphylococcus aureus; assay: Antibacterial activity against Staphylococcus aureus ATCC 25923 assessed as reduction in bacterial growth by serial dilution method; format: functional, organism-based
[3] = test system: Klebsiella pneumoniae; assay: Antibacterial activity against Klebsiella pneumoniae ATCC 13883 assessed as reduction in bacterial growth by serial dilution method; format: functional, organism-based
[4] = test system: Acinetobacter baumannii; assay: Antibacterial activity against Acinetobacter baumannii ATCC 19606 assessed as reduction in bacterial growth by serial dilution method; format: functional, organism-based; conditions: ATCC 19606 = CIP 70.34 = JCM 6841
[5] = test system: Pseudomonas aeruginosa; assay: Antibacterial activity against Pseudomonas aeruginosa ATCC 10145 assessed as reduction in bacterial growth by serial dilution method; format: functional, organism-based
[6] = test system: Enterobacter cloacae; assay: Antibacterial activity against Enterobacter cloacae ATCC 13047 assessed as reduction in bacterial growth by serial dilution method; format: functional, organism-based
[7] = test system: Escherichia coli; assay: Antibacterial activity against Escherichia coli assessed as reduction in bacterial growth by serial dilution method; format: functional, organism-based
Method in brief: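 Liquid-culture proliferation in media supplemented with physiological free calcium and magnesium; cultures started at OD600 = 0.01, exposed to 8-point 3-fold dilution series (100 μM to 46 nM), grown to mid-log phase (OD600 ~0.4–0.6), then final OD600 read. E. coli strain NEB 5-alpha (DH5α derivative).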

[8] = target: T1, E. coli GroEL/ES (Escherichia coli, UniProt P0A6F5); assay: Inhibition of Escherichia coli GroEL/ES-mediated refolding of the denatured malate dehydrogenase; format: protein-complex assay
Method in brief: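 E. coli GroEL/ES-mediated refolding of denatured MDH as the reporter enzyme. IC50 values are averages from at least four replicates. […] GroEL tetradecamer is present at 50 nM during the refolding cycle. DMSO serves as the negative control.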

[9] = target: T1, E. coli GroEL/ES; assay: Inhibition of Escherichia coli GroEL/ES-mediated refolding of the denatured malate dehydrogenase in presence of Escherichia coli type 1 NfsB nitroreductase; format: protein-complex assay
Method in brief: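 GroEL/ES-dMDH refolding with 10 µg/mL E. coli NfsB added to the initial GroEL/ES-dMDH mix. After compound stamping, NADH (2.4 mM stock) is added and the mix is incubated 10 min at 37°C to bioactivate nitrofurans. Compounds during the refolding cycle span 83 µM to 38 nM (3-fold series).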

[10] = test system: FHC; assay: Cytotoxicity against human FHC cells assessed as reduction in cell viability incubated for 48 hrs by alamar blue assay; format: cell-based
Method in brief: (§1)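 Alamar Blue viability: cells grown to ~80–90% confluency, seeded 1,500 per well and cultured 24 h without compound, then compound added for a further 48 h; resazurin reagent added and fluorescence monitored over time.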

[11] = Cytotoxicity against human FHs74Int cells assessed as reduction in cell viability incubated for 48 hrs by alamar blue assay; format: cell-based; method in brief: as §1
[12] = Selectivity index, ratio of CC50 for human FHC cells to EC50 for Escherichia coli; format: toxicity; conditions: read-out: Ratio CC50/EC50
[13] = Selectivity index, ratio of CC50 for human FHs 74 cells to EC50 for Escherichia coli; format: toxicity; conditions: read-out: Ratio CC50/EC50
[14] = test system: Escherichia coli; assay: Antibacterial activity against Escherichia coli assessed as reduction in bacterial growth measured for 12 day serial passage incubated for 24 hrs by serial dilution method; format: functional, organism-based
Method in brief: (§2)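 NEB 5-alpha E. coli (DH5α derivative); 12-day liquid-culture serial passage. Dilute culture (OD600 = 0.01) grown 24 h with inhibitors in dose-response, in duplicate. EC50 taken from OD600 readings. Each day, bacteria were sub-cultured from the well with the highest inhibitor concentration still reaching OD600 > 0.2. Resistant strains were retested in a follow-up 24 h proliferation assay after 4×12 h passages without inhibitor, and were cross-tested against the other inhibitors.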

[15] = test system: Escherichia coli; assay: Antibacterial activity against Nitrofurantoin-resistant Escherichia coli assessed as reduction in bacterial growth measured for 12 day serial passage incubated for 24 hrs by serial dilution method; format: functional, organism-based; method in brief: as §2
[16] = test system: Escherichia coli; assay: Antibacterial activity against Nifuroxazide-resistant Escherichia coli assessed as reduction in bacterial growth measured for 12 day serial passage incubated for 24 hrs by serial dilution method; format: functional, organism-based; method in brief: as §2
[17] = test system: Escherichia coli; assay: Antibacterial activity against Escherichia coli harbouring NfsA and NfsB mutant assessed as reduction in bacterial growth measured for 12 day serial passage incubated for 24 hrs by serial dilution method; format: functional, organism-based; method in brief: as §2
[18] = test system: Escherichia coli; assay: Antibacterial activity against 5-chloro-N-[(5-nitro-2-furyl)methyleneamino]thiophene-2-carboxamide-resistant Escherichia coli assessed as reduction in bacterial growth measured for 12 day serial passage incubated for 24 hrs by serial dilution method; format: functional, organism-based; method in brief: as §2

T1 sequence (P0A6F5 whole entry, looked up): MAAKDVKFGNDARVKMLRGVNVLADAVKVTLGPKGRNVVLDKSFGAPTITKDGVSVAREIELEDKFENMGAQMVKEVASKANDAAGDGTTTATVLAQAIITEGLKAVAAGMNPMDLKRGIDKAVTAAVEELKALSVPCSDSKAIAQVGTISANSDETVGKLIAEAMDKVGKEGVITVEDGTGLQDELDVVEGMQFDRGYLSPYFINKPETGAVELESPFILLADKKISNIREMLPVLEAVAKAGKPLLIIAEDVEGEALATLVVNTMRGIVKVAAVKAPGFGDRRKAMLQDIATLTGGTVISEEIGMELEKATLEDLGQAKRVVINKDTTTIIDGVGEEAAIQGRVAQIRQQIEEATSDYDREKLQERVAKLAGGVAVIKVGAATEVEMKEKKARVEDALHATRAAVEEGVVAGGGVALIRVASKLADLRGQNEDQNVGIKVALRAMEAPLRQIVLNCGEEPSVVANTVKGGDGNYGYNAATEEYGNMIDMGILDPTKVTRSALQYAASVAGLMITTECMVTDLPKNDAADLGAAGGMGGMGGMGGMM

| SMILES | EC50 [1] [µM] | EC50 [2] [µM] | EC50 [3] [µM] | EC50 [4] [µM] | EC50 [5] [µM] | EC50 [6] [µM] | EC50 [7] [µM] | IC50 [8] [µM] | IC50 [9] [µM] | CC50 [10] [µM] | CC50 [11] [µM] | selectivity ratio [12] | selectivity ratio [13] | EC50 [14] [µM] | Activity [15] | Activity [16] | Activity [17] | Activity [18] |
| --- | --- | --- | --- | --- | --- | --- | --- | --- | --- | --- | --- | --- | --- | --- | --- | --- | --- | --- |
| O=[N+]([O-])c1ccc(O)c2ncccc12 [NITROXOLINE] | 18 | 9.5 | 2.8 | 2.5 | 99 | 6.6 | 4 | – | – | – | – | – | – | – | – | – | – | – |
| O=C(N/N=C/c1ccc([N+](=O)[O-])o1)c1cccs1 | 24 | 7.1 | 16 | 82 | > 100 | 40 | 0.42 | > 100 | 7.7 | 83 | 71 | 198 | 168 | – | – | – | – | – |
| COc1ccc(C(=O)N/N=C/c2ccc([N+](=O)[O-])o2)cc1 | 22 | 8.1 | > 100 | > 100 | > 100 | > 100 | 1.9 | 69 | 10 | > 100 | 75 | – | 40 | – | – | – | – | – |
| CN(C)c1ccc(C(=O)N/N=C/c2ccc([N+](=O)[O-])o2)cc1 | > 100 | 34 | > 100 | > 100 | > 100 | > 100 | 10 | 26 | 12 | > 100 | 93 | > 10 | 9.3 | – | – | – | – | – |
| O=C(N/N=C/c1ccc([N+](=O)[O-])o1)c1ccc(O)cc1 [NIFUROXAZIDE] | 8.1 | 16 | 37 | > 100 | > 100 | 54 | 0.87 | > 100 | 19 | 61 | 79 | 70 | 91 | 20 | Active | Active | inactive | Active |
| O=C1CN(/N=C/c2ccc([N+](=O)[O-])o2)C(=O)N1 [NITROFURANTOIN] | 38 | 27 | 40 | > 100 | > 100 | 36 | 0.69 | > 100 | 84 | > 100 | > 100 | – | – | 20 | inactive | inactive | inactive | inactive |
| O=C(N/N=C/c1ccc([N+](=O)[O-])o1)c1ccc(Cl)s1 | 12 | 3 | 19 | 72 | > 100 | 49 | 0.45 | 88 | 3.2 | 53 | 85 | 119 | 190 | 20 | Active | Active | inactive | inactive |
| O=C(N/N=C/c1ccc([N+](=O)[O-])o1)c1ccncc1 | 13 | 9.5 | 42 | 54 | > 100 | 73 | 2.4 | > 100 | 23 | 61 | 90 | 26 | 38 | – | – | – | – | – |
| O=C(N/N=C/c1ccc([N+](=O)[O-])o1)c1ccccc1 | 31 | 10 | 36 | > 100 | > 100 | > 100 | 2.1 | > 100 | 12 | > 100 | 94 | > 48 | 45 | – | – | – | – | – |
